Results as given in ChEMBL document CHEMBL3739286, “Betulinic acid derived hydroxamates and betulin derived carbamates are interesting scaffolds for the synthesis of novel cytotoxic compounds” (Eur J Med Chem, 2015).

How the values were obtained:
A549 = test: Cytotoxicity against human A549 cells after 96 hrs by SRB assay; assay type: functional, cell-based; details: Homo sapiens, A549, 96 h; read-out: EC50
Method in brief: (§1)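 Photometric sulforhodamine B read-out of antiproliferative effect after 96 h of continuous treatment; EC₅₀ values in µM, averaged from three independent experiments each run in triplicate; the assay cut-off is EC₅₀ > 30 µM. Human tumour lines are tested alongside nonmalignant mouse NIH 3T3 fibroblasts.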

A2780 = test: Cytotoxicity against human A2780 cells after 96 hrs by SRB assay; assay type: functional, cell-based; details: Homo sapiens, A2780, 96 h; read-out: EC50; method in brief: as §1
[1] = Cytotoxicity against mouse NIH/3T3 cells after 96 hrs by SRB assay; assay type: cell-based, NIH3T3; details: Mus musculus, NIH3T3, 96 h; read-out: EC50; method in brief: as §1
[2] = Cytotoxicity against human 518A2 cells after 96 hrs by SRB assay; assay type: functional, cell-based; details: Homo sapiens, 518A2, 96 h; read-out: EC50; method in brief: as §1
MCF7 = test: Cytotoxicity against human MCF7 cells after 96 hrs by SRB assay; assay type: functional, cell-based; details: Homo sapiens, MCF7, 96 h; read-out: EC50; method in brief: as §1

Row | SMILES | EC50 (A549) [µM] | EC50 (A2780) [µM] | EC50 [1] [µM] | EC50 [2] [µM] | EC50 (MCF7) [µM]
1 | C=CCONC(=O)[C@]12CC[C@@H](C(=C)C)[C@@H]1[C@H]1CC[C@@H]3[C@@]4(C)CC[C@H](O)C(C)(C)[C@@H]4CC[C@@]3(C)[C@]1(C)CC2 | 4.1 | 7.3 | 6.1 | 6.7 | 8.6
2 | C=C(C)[C@@H]1CC[C@]2(C(=O)N(C)O)CC[C@]3(C)[C@H](CC[C@@H]4[C@@]5(C)CCC(=O)C(C)(C)[C@@H]5CC[C@]43C)[C@@H]12 | 6 | 3 | 5 | 6.3 | 10.2
3 | C=CCONC(=O)[C@]12CC[C@@H](C(=C)C)[C@@H]1[C@H]1CC[C@@H]3[C@@]4(C)CC[C@H](OC(C)=O)C(C)(C)[C@@H]4CC[C@@]3(C)[C@]1(C)CC2 | 6.6 | 5.9 | > 30 | 7.6 | 12.2
4 | C=C(C)[C@@H]1CC[C@]2(C(=O)NO)CC[C@]3(C)[C@H](CC[C@@H]4[C@@]5(C)CC[C@H](O)C(C)(C)[C@@H]5CC[C@]43C)[C@@H]12 | 5.3 | 3.7 | 2 | 2.4 | 3.9
5 | C=C(C)[C@@H]1CC[C@]2(C(=O)NOC)CC[C@]3(C)[C@H](CC[C@@H]4[C@@]5(C)CCC(=O)C(C)(C)[C@@H]5CC[C@]43C)[C@@H]12 | 6.1 | 12 | 12.7 | 17.2 | 13.8
6 | C=C(C)[C@@H]1CC[C@]2(C(=O)N(C)OC)CC[C@]3(C)[C@H](CC[C@@H]4[C@@]5(C)CC[C@H](OC(C)=O)C(C)(C)[C@@H]5CC[C@]43C)[C@@H]12 | 20.1 | 19.3 | 17.4 | 17.5 | 16.4
7 | C=C(C)[C@@H]1CC[C@]2(C(=O)O)CC[C@]3(C)[C@H](CC[C@@H]4[C@@]5(C)CC[C@H](O)C(C)(C)[C@@H]5CC[C@]43C)[C@@H]12 [BETULINIC ACID] | 17.1 | 8.8 | 16.1 | 9.4 | 10.2
8 | C=C(C)[C@@H]1CC[C@]2(CO)CC[C@]3(C)[C@H](CC[C@@H]4[C@@]5(C)CC[C@H](O)C(C)(C)[C@@H]5CC[C@]43C)[C@@H]12 [BETULIN] | > 30 | > 30 | > 30 | > 30 | > 30
9 | C=C(C)[C@@H]1CC[C@]2(C(=O)O)CC[C@]3(C)[C@H](CC[C@@H]4[C@@]5(C)CCC(=O)C(C)(C)[C@@H]5CC[C@]43C)[C@@H]12 [BETUNOLIC ACID] | 25.9 | 20.4 | 13.1 | 29 | 25.9
10 | C=C(C)[C@@H]1CC[C@]2(C(=O)N(C)O)CC[C@]3(C)[C@H](CC[C@@H]4[C@@]5(C)CC[C@H](OC(C)=O)C(C)(C)[C@@H]5CC[C@]43C)[C@@H]12 | 4.3 | 2 | 2.9 | 3.5 | 2.3
11 | C=CCONC(=O)[C@]12CC[C@@H](C(=C)C)[C@@H]1[C@H]1CC[C@@H]3[C@@]4(C)CCC(=O)C(C)(C)[C@@H]4CC[C@@]3(C)[C@]1(C)CC2 | 25 | 19.7 | 19.7 | 22.4 | 18.4
12 | C=C(C)[C@@H]1CC[C@]2(CO)CC[C@]3(C)[C@H](CC[C@@H]4[C@@]5(C)CC[C@H](OC(C)=O)C(C)(C)[C@@H]5CC[C@]43C)[C@@H]12 | 14 | 11 | > 30 | 15.2 | 11.2
13 | C=C(C)[C@@H]1CC[C@]2(C(=O)NO)CC[C@]3(C)[C@H](CC[C@@H]4[C@@]5(C)CC[C@H](OC(C)=O)C(C)(C)[C@@H]5CC[C@]43C)[C@@H]12 | 1.3 | 1.3 | 1.1 | 1.6 | 1.4
